# High-throughput results (PubChem BioAssay)
# Only some compounds are listed: those with a hit (about 3.8% of all), similar ones and a draw of the others.
# MPTP block: permeability transition pore inhibition; isolated mouse mitochondria, Ca2+ swelling absorbance, 30 min; inhibition, % at 10 µM; 1.4% of 360,000 active;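 active = inhibition of 50% or more, scaled per plate between neutral and stimulator controls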;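 also: 0% = DMSO wells given calcium and 100% = 1 mM EGTA wells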
# GPR7 antagonist: antagonists of human GPR7 (neuropeptides B/W receptor 1). inhibition, % at 4.4 µM. 1.1% of 290,000 active. AID 1861. GPR7-expressing cells, fluorescence antagonist assay; in the data active = inhibition above about 16%, passing the limit was not always enough;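 also: cells stimulated with the agonist NPW; 0% = agonist with vehicle and 100% = vehicle without agonist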
# CHO parental Ca: counter-screen for OX1R antagonists: effect in parental CHO cells | 0.63% of 330,000 active | parental CHO-K1, ATP-induced calcium, Fluo-8 fluorescence | AID 463079 | inhibition, % at 5.6 µM;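 active = inhibition above that plate's mean sample inhibition plus 3 SD, cut at about 26% in these data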;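 also: 0% = ATP-challenged DMSO wells and 100% = DMSO wells without ATP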
#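 Measured by: calcium-sensitive Fluo-8 fluorescence / Test system: CHO parental line / Controls: ATP-challenged DMSO wells low, unchallenged DMSO wells high / Measure: % inhibition / Compound: single nominal dose of 5.6 µM per compound / Replicates: single well per compound, no replicates / Reagent: ATP as calcium-mobilizing challenge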
# OX1R antag-1: blocks the human orexin 1 receptor; CHO/OX1R cells, Fluo-8 calcium fluorescence, orexin A; inhibition, % at 5 µM; 0.43% of 330,000 active;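 active = inhibition above its plate's threshold, mean inhibition of all tested compounds on the plate plus 3 SD, cut at about 37% in these data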;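 also: 0% = orexin A challenge wells and 100% = SB-334867-A antagonist wells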
# Target sequence (O43613 whole entry, looked up): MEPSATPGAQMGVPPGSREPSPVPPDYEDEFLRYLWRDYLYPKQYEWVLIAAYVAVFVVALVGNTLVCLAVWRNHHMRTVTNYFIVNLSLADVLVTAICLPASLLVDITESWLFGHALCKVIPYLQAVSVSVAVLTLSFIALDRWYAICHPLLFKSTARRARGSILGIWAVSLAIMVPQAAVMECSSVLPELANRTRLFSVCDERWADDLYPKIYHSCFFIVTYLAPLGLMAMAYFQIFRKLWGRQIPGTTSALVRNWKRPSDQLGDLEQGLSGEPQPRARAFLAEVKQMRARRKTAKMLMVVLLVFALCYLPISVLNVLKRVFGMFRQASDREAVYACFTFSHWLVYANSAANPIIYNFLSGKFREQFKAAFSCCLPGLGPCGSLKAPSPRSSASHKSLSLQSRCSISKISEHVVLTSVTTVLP
# OX1R antag-2: blocks the human orexin 1 receptor | OX1R-expressing cells, FRET antagonist read-out | inhibition, % at 6.6 µM | 1.8% of 330,000 active | AID 485270; in the data active = inhibition mostly above about 38%, no sharp cut-off; inactive = mostly below about 40%;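 also: 0% = agonist challenge alone and 100% = reference antagonist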
# Active calls of the source: *; x = no result shown.
SMILES,MPTP block,GPR7 antagonist,CHO parental Ca,OX1R antag-1,OX1R antag-2
CCCCC(=O)NC(=S)Nc1cc([N+](=O)[O-])ccc1OC,-2.6,-12.4,40.8*,-13.6,18.6
NS(=O)(=O)c1ccc(CCNC(=O)c2ccc([N+](=O)[O-])s2)cc1,-2.3,10.7,21.6,0.2,65.8*
Cc1nc(Nc2ccc(C(=O)O)cc2)nc(Nc2ccc(C(=O)O)cc2)c1[N+](=O)[O-],-0.5,-11.1,0.8,-2.0,42.3*
N=C1C(c2nc3ccccc3s2)=C(O)CN1C1CCCCC1,2.1,-0.3,-6.3,-10.8,5.3
O=C(NNc1c(Cl)cc(Cl)cc1Cl)c1cccc([N+](=O)[O-])c1,16.7,-10.6,48.4*,8.5,34.2
COc1cccc(NC(=O)Cn2c3ccccc3c3nc4n(c(=O)c32)CCCS4)c1,0.0,-4.5,-31.2,0.0,36.8*
C#CCn1c(S(=O)(=O)Cc2ccc(F)cc2)nc(-c2ccccc2)c1-c1ccccc1,0.1,-8.5,-18.9,-19.8,40.1*
CC(=O)c1sc(NC(=O)C2CCCN2S(=O)(=O)c2ccccc2F)nc1C (stereo not given),0.0,x,-17.8,36.6,37.0*
O=C(COC(=O)c1cc(S(=O)(=O)N2CCOCC2)ccc1F)c1ccccc1,-0.9,x,-16.0,-4.9,8.1
O=C(NCCC(=O)N1CCN(c2ccccn2)CC1)c1ccc([N+](=O)[O-])cc1,-1.6,x,-10.4,-5.0,34.7*
CN(CC(=O)N1CCCCC1)S(=O)(=O)c1cccc2nsnc12,0.6,3.2,-7.5,-9.2,54.5*
CCc1ccc(-c2nc(CN3CCC(C(=O)N4CCN(c5ccccc5)CC4)CC3)c(C)o2)cc1,3.4,23.4*,1.9,-8.1,5.9
CC1CCCN(CCCNC(=O)C2CCC(CNS(=O)(=O)c3cccc4nsnc34)CC2)C1 (stereo not given),0.7,-5.5,-7.4,0.9,48.2*
Cn1c2ccccc2c(=O)c2cc(NCCCN3CCOCC3)ccc21,1.0,x,-27.9,-20.7,58.6*
CCn1ncc(Br)c1C(=O)Nc1ccccc1C(F)(F)F,0.8,-20.6,-13.5,-38.7,8.1
OC(c1ccc(F)cc1)c1nc(-c2ccoc2)cs1 (stereo not given),0.5,x,x,x,x
Cc1ccc(OCC(=O)NNC(=O)C2CCCO2)c(C)c1 (stereo not given),2.0,-6.7,-1.9,-17.3,14.1
CCC(=O)NC(=S)Nc1ccc(NC(=O)c2ccc(Br)o2)cc1,15.4,18.5*,-0.1,-26.2,12.8
CCc1cccc(C)c1N=Cc1c(O)c2ccccc2oc1=O,0.7,7.2,-1.1,-4.2,54.0*
CCCCC(CC)C(=O)N1CCN(C(=O)c2ccco2)CC1 (stereo not given),-1.4,-4.2,-8.8,-19.1,14.1
CC(C)Cn1c(N)c(C(=O)COC(=O)Cc2cccc(C(F)(F)F)c2)c(=O)n(C)c1=O,5.4,x,54.5*,8.2,28.9
COC(=O)CC/C(=N/Nc1ccc(Cl)c(Cl)c1)C(=O)OC,0.5,-3.9,-13.3,-25.1,21.4
O=C1NC(=Nc2ccccc2)c2ccc([N+](=O)[O-])cc21,0.0,-4.4,-4.2,-4.7,74.3*
CCOC(=O)Nc1csnn1,0.2,-6.5,x,x,x
O=C(Nc1nccs1)c1ccc(-c2ccccc2Cl)o1,0.5,-15.4,-36.0,8.3,59.1*
SMILES,MPTP block,GPR7 antagonist,CHO parental Ca,OX1R antag-1,OX1R antag-2
COc1ccc(OC)c(NC(=O)c2nc(-c3ccccc3)oc2C)c1,-0.2,11.5,-6.8,-11.5,11.9
Cc1ccc(S(=O)(=O)NC(=O)C2(C)CCN2C(=O)C2CCCCC2)cc1 (stereo not given),0.6,x,x,x,x
COc1ccc(/C=C/C(=O)NC(=S)Nc2cc([N+](=O)[O-])ccc2O)cc1OC,2.3,-1.7,-19.4,-6.2,59.6*
CCOC(=O)CNC(=O)CSc1ncnc2c1cnn2-c1ccc(Cl)cc1,-0.1,-1.8,-4.2,-18.7,18.0
O=[N+]([O-])c1ccc2cccnc2c1,-2.4,x,x,x,x
CCc1ccc(C(=O)NNC(=O)CCc2nc3ccccc3c(=O)[nH]2)cc1,-1.2,x,-9.6,-18.4,13.6
CCn1c2ccccc2c2cc(NC(=O)COc3ccc(OC)cc3)ccc21,0.4,-7.1,-13.5,-23.8,13.4
O=c1c2ccccc2nnn1CCc1ccccc1,-0.2,x,x,x,x
COC(=O)c1c(-c2ccccc2)c[nH]c1C,0.5,0.0,16.1,-6.5,9.2
Cn1cccc1/C=C1\CCC/C(=C\c2cccn2C)C1=O,1.0,-6.7,70.1*,92.5*,24.8
